Laboratory results as given in ChEMBL document CHEMBL1156296, “Development of novel, highly potent inhibitors of V-RAF murine sarcoma viral oncogene homologue B1 (BRAF): increasing cellular potency through optimization of a distal heteroaromatic group” (J Med Chem, 2010).

Assays:
[1] = Growth inhibition of human WM266.4 cells expressing BRAF V600E mutant after 96 hrs by SRB assay
[2] = molecular target: T1, Serine/threonine-protein kinase B-raf (Homo sapiens, UniProt P15056, V600E); assay: Inhibition of BRAF V600E mutant ERK phosphorylation in human WM266.4 cells; format: cell-based
T1 sequence (P15056 2-766 V600E limits assumed): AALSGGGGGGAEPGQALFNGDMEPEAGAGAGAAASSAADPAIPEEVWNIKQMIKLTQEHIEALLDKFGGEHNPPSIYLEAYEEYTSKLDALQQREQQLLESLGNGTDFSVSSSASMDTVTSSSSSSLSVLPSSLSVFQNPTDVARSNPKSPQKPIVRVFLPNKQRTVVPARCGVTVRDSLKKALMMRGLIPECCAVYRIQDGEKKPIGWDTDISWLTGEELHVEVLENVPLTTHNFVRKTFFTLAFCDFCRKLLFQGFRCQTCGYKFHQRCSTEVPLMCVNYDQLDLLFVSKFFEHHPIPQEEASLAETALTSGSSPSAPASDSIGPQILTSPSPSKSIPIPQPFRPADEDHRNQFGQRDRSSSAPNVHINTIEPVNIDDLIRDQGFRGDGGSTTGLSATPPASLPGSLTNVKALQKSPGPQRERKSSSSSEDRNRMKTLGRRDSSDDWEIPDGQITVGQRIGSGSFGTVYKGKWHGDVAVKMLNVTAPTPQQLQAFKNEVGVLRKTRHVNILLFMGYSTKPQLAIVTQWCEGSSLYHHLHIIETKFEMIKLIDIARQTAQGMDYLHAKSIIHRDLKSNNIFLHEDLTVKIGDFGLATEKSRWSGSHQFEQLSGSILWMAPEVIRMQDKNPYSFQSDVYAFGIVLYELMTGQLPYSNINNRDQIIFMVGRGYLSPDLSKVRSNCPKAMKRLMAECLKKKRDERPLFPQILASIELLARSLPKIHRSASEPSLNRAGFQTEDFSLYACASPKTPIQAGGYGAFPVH
Procedure, shortened: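 WM266.4 melanoma cells, which carry mutant V600E BRAF, exposed to inhibitor for 6 h. ERK phosphorylation (pERK) measured and IC50 derived. Run in triplicate, with a few compounds measured once.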

[3] = molecular target: T1, Serine/threonine-protein kinase B-raf; assay: Inhibition of human BRAF V600E mutant expressed in baculovirus system
Procedure, shortened: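 Isolated purified V600E BRAF kinase with a 45 min incubation. Enzyme inhibition measured and IC50 derived. Run in triplicate, with one compound measured once.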

[4] = Metabolic stability in mouse liver microsomes; format: ADME, Microsome
Procedure, shortened: (§1)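 Phase I microsomal incubation of compound at 10 μM for 30 min, stopped with 3 volumes of methanol containing 500 nM roscovitine as internal standard. Parent and metabolites were measured by LC-MS, positive-ion electrospray, on a polar reversed-phase column.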

[5] = Growth inhibition of human WM266.4 cells expressing BRAF V600E mutant after 5 days by SRB assay; format: functional; conditions: WM 266-4, 120 h
[6] = Tmax in BALB/cAnNCrl mouse at 10 mg/kg, po; format: ADME, organism-based; design: dose 10 mg/kg, route oral; conditions: in vivo
Procedure, shortened: (§2)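 Female BALB/cAnNCrl mice, at least 6 weeks old, dosed once by oral gavage at 10 mL/kg in DMSO/water 1:19 v/v. Blood was taken at six or eight time points from 15 min to 18 or 24 h, three mice per time point, by terminal cardiac puncture under halothane or isoflurane into heparinized syringes. Plasma was snap frozen and stored at -70 °C.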

[7] = Half life in BALB/cAnNCrl mouse at 10 mg/kg, po; format: ADME, organism-based; design: dose 10 mg/kg, route oral; conditions: in vivo
Procedure, shortened: as §2

[8] = Oral bioavailability in BALB/cAnNCrl mouse at 10 mg/kg; format: ADME, organism-based; conditions: in vivo
Procedure, shortened: (§3)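 Female BALB/cAnNCrl mice, at least 6 weeks old. The oral arm was gavage at 10 mL/kg in DMSO/water 1:19. The iv arm was 2 mg/kg (~4 μmol/kg) at 10 mL/kg in DMSO/Tween-20/water 10:1:89, sampled at seven or eight points from 5 min to 18 or 24 h. Three mice per time point, terminal cardiac blood, plasma.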

Liver microsomes = assay: Metabolic stability in human liver microsomes; format: ADME, Microsome
Procedure, shortened: as §1

[9] = Cmax in BALB/cAnNCrl mouse at 10 mg/kg, po; format: ADME, organism-based; design: dose 10 mg/kg, route oral; conditions: in vivo
Procedure, shortened: as §2

[10] = Cmax in BALB/cAnNCrl mouse at 20 mg/kg, po; format: ADME, organism-based; design: dose 20 mg/kg, route oral; conditions: in vivo
Procedure, shortened: as §2

[11] = Oral bioavailability in BALB/cAnNCrl mouse at 20 mg/kg; format: ADME, organism-based; conditions: in vivo
Procedure, shortened: as §3

[12] = Tmax in BALB/cAnNCrl mouse at 20 mg/kg, po; format: ADME, organism-based; design: dose 20 mg/kg, route oral; conditions: in vivo
Procedure, shortened: as §2

[13] = Ratio of plasma concentration in Crl:CD1-Foxn1nu mouse to GI50 for human WM266.4 cells xenografted in Crl:CD1-Foxn1nu mouse; format: ADME; conditions: in vivo
[14] = Half life in BALB/cAnNCrl mouse at 20 mg/kg, po; format: ADME, organism-based; design: dose 20 mg/kg, route oral; conditions: in vivo
Procedure, shortened: as §2

[15] = Growth inhibition of wild type human WM1361 cells after 5 days by SRB assay; conditions: WM1361, 120 h
[16] = Selectivity ratio of GI50 for human WM266.4 cells expressing BRAF V600E mutant to GI50 for human WM1361 cells

| Structure (SMILES) | GI50 [1] [µM] | IC50 [2] [µM] | IC50 [3] [µM] | Stability [4] [%] | GI50 [5] [µM] | Tmax [6] [h] | half-life [7] [h] | bioavailability [8] [%] | Stability (Liver microsomes) [%] | Cmax [9] [µM] | Cmax [10] [µM] | bioavailability [11] [%] | Tmax [12] [h] | Ratio [13] | half-life [14] [h] | GI50 [15] [µM] | fold change (FC) [16] |
| --- | --- | --- | --- | --- | --- | --- | --- | --- | --- | --- | --- | --- | --- | --- | --- | --- | --- |
| Cc1ccc(-n2nc(C(C)(C)C)cc2NC(=O)Nc2ccc(Oc3ccnc4c3[nH]c(=O)n4C)cc2)cc1 | 0.052 | 0.036 | 3 |  |  |  |  |  |  |  |  |  |  |  |  |  |  |
| Cc1ccc(-n2nc(C(C)(C)C)cc2NC(=O)Nc2ccc(Oc3ccnc4[nH]c(=O)n(C)c34)c3ccccc23)cc1 |  | 0.026 | 2.28 | < 30 | 0.016 | 1 | 8.4 | 43 | < 30 | 43.3 |  |  |  |  |  |  |  |
| Cc1ccc(-n2nc(C(C)(C)C)cc2NC(=O)Nc2ccc(Oc3ccnc4[nH]c(=O)[nH]c34)cc2)cc1 |  | 0.42 | 0.142 |  | 0.3 |  |  |  |  |  | 3.67 | 6.5 | 0.5 | 12 | 4 |  |  |
| Cn1c(=O)[nH]c2nccc(Oc3ccc(NC(=O)Nc4cc(C(C)(C)C)nn4-c4ccccc4)c4ccccc34)c21 |  | 0.019 | 0.251 | < 30 | 0.024 |  |  |  | < 30 |  | 35.5 | 33 | 1.5 |  | 1.91 | 1.2 | 49 |
